Experimental data published in ChEMBL document CHEMBL1143029, “Heme oxygenase inhibition by 2-oxy-substituted 1-(1H-imidazol-1-yl)-4-phenylbutanes: effect of halogen substitution in the phenyl ring” (Bioorg Med Chem, 2007).

Legend:
[1] = target: T1, Heme oxygenase 2 (Rattus norvegicus) (UniProt P23711); experiment: Inhibition of Sprague-Dawley rat brain microsome HO2 at 100 uM relative to control
T1 sequence (whole entry): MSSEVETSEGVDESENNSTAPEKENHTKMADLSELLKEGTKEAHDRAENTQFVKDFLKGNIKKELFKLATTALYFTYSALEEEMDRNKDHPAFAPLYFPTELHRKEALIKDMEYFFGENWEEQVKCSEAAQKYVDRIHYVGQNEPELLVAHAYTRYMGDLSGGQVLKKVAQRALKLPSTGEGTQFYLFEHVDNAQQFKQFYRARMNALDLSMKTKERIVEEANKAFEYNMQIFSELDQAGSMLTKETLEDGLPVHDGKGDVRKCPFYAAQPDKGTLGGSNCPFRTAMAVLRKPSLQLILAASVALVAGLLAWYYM
Outline: (§1)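 Spleen (HO-1) or brain (HO-2) microsomes from Sprague-Dawley rats, at 1 mg/mL protein in 100 mM phosphate buffer pH 7.4 with methemalbumin (heme–albumin) as substrate. Inhibitor hydrochloride pre-incubated 10 min at 37 °C, then 1 mM NADPH added for 15 min at 37 °C. Stopped by freezing on dry ice. CO formed measured by gas chromatography; activity given as percent of no-inhibitor control.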

[2] = target: T2, Heme oxygenase 1 (Rattus norvegicus) (UniProt P06762); conditions: Sprague-Dawley, Spleen, Microsome, 100 uM
T2 sequence (whole entry): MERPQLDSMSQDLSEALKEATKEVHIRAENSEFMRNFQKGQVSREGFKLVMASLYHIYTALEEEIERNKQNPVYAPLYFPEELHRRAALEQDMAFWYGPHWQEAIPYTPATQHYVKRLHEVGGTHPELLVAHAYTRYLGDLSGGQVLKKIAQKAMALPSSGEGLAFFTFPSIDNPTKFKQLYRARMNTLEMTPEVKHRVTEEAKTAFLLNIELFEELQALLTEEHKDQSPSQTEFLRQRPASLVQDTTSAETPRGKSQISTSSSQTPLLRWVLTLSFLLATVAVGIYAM

Rattus norvegicus = species: Rattus norvegicus; experiment: Selectivity index, ratio of IC50 for Sprague-Dawley rat brain HO2 to IC50 for Sprague-Dawley rat spleen HO1; format: tissue-based
Outline: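 Ratio of IC50(HO-2) to IC50(HO-1). HO-2 comes from Sprague-Dawley rat brain microsomes and HO-1 from spleen microsomes. Both were assayed identically: methemalbumin substrate, 10 min inhibitor pre-incubation at 37 °C, 15 min reaction with 1 mM NADPH, and CO measured by GC. Each IC50 was derived from sigmoidal dose–response fits of percent-control activity.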

Heme oxygenase 1 = target: T3, Heme oxygenase 1 (Rattus norvegicus, UniProt P06762); experiment: Inhibition of Sprague-Dawley rat spleen microsome HO1; format: microsomes
T3 sequence (P06762 whole entry): T2 sequence (whole entry)

Heme oxygenase 2 = target: T4, Heme oxygenase 2 (Rattus norvegicus, UniProt P23711); experiment: Inhibition of Sprague-Dawley rat brain microsome HO2
T4 sequence (P23711 whole entry): T1 sequence (whole entry)

[3] = target: T2, Heme oxygenase 1 (Rattus norvegicus); experiment: Inhibition of Sprague-Dawley rat spleen microsome HO1 at 0.01 uM relative to control; format: microsomes
[4] = target: T2, Heme oxygenase 1 (Rattus norvegicus); experiment: Inhibition of Sprague-Dawley rat spleen microsome HO1 at 0.1 uM relative to control; format: microsomes; outline: as §1
[5] = target: T1, Heme oxygenase 2 (Rattus norvegicus); experiment: Inhibition of Sprague-Dawley rat brain microsome HO2 at 0.1 uM relative to control; outline: as §1

Row | Compound | inhibition [1] [%] | Ratio IC50 (Rattus norvegicus) | IC50 (Heme oxygenase 1) [µM] | IC50 (Heme oxygenase 2) [µM] | also measured
1 | O=C(CCc1ccccc1)Cn1ccnc1 | 60 |  |  |  | inhibition [2]: 80%
2 | Clc1ccc(CCC2(Cn3ccnc3)OCCO2)cc1 |  | > 23.2 | 4.3 |  | 
3 | Fc1ccc(CCC2(Cn3ccnc3)OCCO2)cc1 |  | > 26.3 | 3.8 | > 100 | 
4 | Brc1ccc(CCC2(Cn3ccnc3)OCCO2)cc1 |  | > 52.6 |  | > 100 | 
5 | OC(CCc1ccc(Cl)cc1)Cn1ccnc1 (stereo not given) | 90 | 8 |  |  | 
6 | OC(CCc1ccc(Br)cc1)Cn1ccnc1 (stereo not given) |  |  |  |  | inhibition [3]: 8%; inhibition [4]: 55%
7 | OC(CCc1ccccc1)Cn1ccnc1 (stereo not given) |  | 2.6 | 6.2 |  | 
8 | O=C(CCc1ccc(F)cc1)Cn1ccnc1 | 60 | 1.4 |  | 1.9 | inhibition [5]: 10%; inhibition [2]: 80%
9 | Nc1ccc(SC[C@@H]2CO[C@](CCc3ccc(Cl)cc3)(Cn3ccnc3)O2)cc1 [AZALANSTAT] |  | 4.6 | 5.3 | 24.5 | 
10 | OC(CCc1ccc(I)cc1)Cn1ccnc1 (stereo not given) |  |  |  | 1.8 | 
11 | O=C(CCc1ccc(Br)cc1)Cn1ccnc1 | 60 |  |  | 9.5 | 
12 | O=C(CCc1ccc(I)cc1)Cn1ccnc1 | 60 | 16.4 |  |  | inhibition [5]: 10%; inhibition [4]: 44%; inhibition [2]: 80%
13 | c1ccc(CCC2(Cn3ccnc3)OCCO2)cc1 |  |  |  | > 100 | 
14 | Ic1ccc(CCC2(Cn3ccnc3)OCCO2)cc1 |  | > 27 | 3.7 | > 100 | 
